High-throughput results deposited in PubChem BioAssay by The Scripps Research Institute Molecular Screening Center.
mABHD4 FP = ABHD4 inhibitors, primary screen, biochemical, fluorescence polarization, mouse; (Lyso)-N-acylphosphatidylethanolamine lipase (Mus musculus), Q8VD66; purified mABHD4, FP-Rh probe fluorescence polarization; inhibition, % at 8.92 µM; 370,000 compounds, 0.54% hits; AID 720543, 2013;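 active means inhibition exceeding the mean over every tested compound plus 3 SD, cut at about 30% in these data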;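 further: 0% = plate median of compound wells and 100% = S159A mutant with DMSO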
Target sequence (Q8VD66 whole entry, looked up): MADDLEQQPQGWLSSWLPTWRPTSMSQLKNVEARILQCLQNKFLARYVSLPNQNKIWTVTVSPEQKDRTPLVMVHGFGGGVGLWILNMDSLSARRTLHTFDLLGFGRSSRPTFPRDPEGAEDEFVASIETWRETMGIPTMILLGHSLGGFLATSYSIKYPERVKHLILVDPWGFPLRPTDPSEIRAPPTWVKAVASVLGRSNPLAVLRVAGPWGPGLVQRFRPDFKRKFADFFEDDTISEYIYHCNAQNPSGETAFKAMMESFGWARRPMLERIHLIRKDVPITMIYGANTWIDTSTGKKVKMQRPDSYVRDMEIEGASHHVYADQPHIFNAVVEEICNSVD
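Test system: mABHD4 protein | Buffer or medium: HEPES pH 7.0 buffer, 150 mM NaCl, 0.01% Pluronic F-127 | Probe or stimulus: FP-Rh fluorescent activity-based probe, added after compound pre-incubation | Timing: Pre-incubation 45 min, probe exposure 60 min, at 25 °C | Technique: Fluorescence polarization, excitation 525 nm, emission 598 nm, BODIPY TMR filters | Repeats: Single well per compound (singlicate)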
HTRA1 inh = HTRA1 serine protease inhibitors, primary screen, biochemical, fluorescence polarization, HTS | recombinant HTRA1, FP-rhodamine activity-based probe | inhibition, % at 5.96 µM | 340,000 compounds, 0.5% hits | AID 504803, 2011; in the data active means inhibition above about 36%;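 further: 0% = enzyme with DMSO and 100% = wells lacking enzyme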
TCR CD3 inh = inhibitors of human TCR-CD3 interaction, primary screen, biochemical, fluorescence, TAMRA-labeled TCR probe; inhibition, % at 9.4 µM; 360,000 compounds, 0.37% hits; AID 651800, 2012; T-cell receptor (TCR); in the data active means inhibition above about 19%;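 further: recombinant mutant TCR 2C K166C tagged with TAMRA read by polarization; 0% = receptor in buffer alone and 100% = receptor with positive control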
PAD4 inh = human PAD4 inhibitors, primary screen, biochemical, fluorescence polarization, 1536-well format. recombinant PAD4, RCA probe fluorescence polarization. Protein-arginine deiminase type-4 (Homo sapiens), Q9UM07. 330,000 compounds, 0.41% hits. AID 485272, 2010. inhibition, % at 6.36 µM;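 active means percent inhibition above a cutoff equal to the mean of all tested compounds plus 3 SD, cut at about 15% in these data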;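 further: 0% = PAD4 with RCA probe and DMSO and 100% = probe without PAD4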
PRMT1 inh = PRMT1 methyltransferase inhibitors, primary screen, biochemical, fluorescence polarization. Protein arginine N-methyltransferase 1 (Homo sapiens), Q99873. inhibition, % at 2.79 µM. 370,000 compounds, 1.3% hits. recombinant PRMT1, activity-based probe fluorescence polarization. AID 652257, 2013;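 active means inhibition above about 21% made by adding two undisclosed values, limit read from the data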
SIAE primary = human SIAE inhibitors, primary screen, biochemical, fluorescence polarization, FP-Rh probe, 1536-well HTS | AID 1053197, 2014 | Sialate O-acetylesterase (Homo sapiens), Q9HAT2 | SIAE FP-Rh probe binding | 370,000 compounds, 0.69% hits | inhibition, % at 9.66 µM;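 active means inhibition above a cutoff: mean of compounds within the control limits plus 3 SD of those, cut at about 17% in these data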;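 further: 0% = plate median of compound wells and 100% = probe without SIAE protein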
ABHD4 confirm = ABHD4 inhibitors, retest, confirmation, biochemical, fluorescence polarization, mouse | purified mABHD4, FP-Rh probe fluorescence polarization | inhibition, % at 8.92 µM | 1,800 compounds, 55% hits | shares compounds with mABHD4 FP;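 active means mean inhibition across replicates above the hit cutoff set in the primary screen, cut at about 30% in these data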;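 further: 0% = wild-type ABHD4 with DMSO and 100% = catalytically dead S159A mutant with DMSO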
Starred values were filed as active, the others as inactive; · = no result given; ! = not active in a repeat. Rows were chosen to be rich in hits. Some 2.9% of all compounds tested hit in one or more screens of this group.

SMILES	mABHD4 FP	HTRA1 inh	TCR CD3 inh	PAD4 inh	PRMT1 inh	SIAE primary	ABHD4 confirm
O=C(CN1CCN(c2ccc(O)cc2)CC1)Nc1ccccc1C(=O)NCCc1ccccc1	32*	27	-6	1	18	10	21
COc1ccc(S(=O)(=O)N2CCC(NC(=O)c3ccccc3)CC2)cc1	39*	3	-6	3	7	7	-7
COc1ccc(Cl)cc1NS(=O)(=O)c1ccc2c(c1)NC(=O)CCS2	32*	5	-2	-6	5	-2	26
CN(C)c1ccc(N=C/C=C2\N(C)c3ccccc3C2(C)C)cc1	32*	19	-1	13	24*	-4	8
Oc1ccc(/C=N/Nc2nccnc2Cl)c(O)c1	43*	-2	-4	-3	-4	-8	45*
Cc1ccc(-c2nc(Nc3cccc(O)c3)c3ccccc3n2)cc1	-55	-106	-1	-1	2	-30	·
C=CCN1C(=O)[C@@H](CC(=O)NCC2CCCCC2)[C@]2(C(=O)OCC)CCCCC/C=C/12	-3	·	·	·	-3	9	·
COc1cc(-n2c(C)nc3cc(C(=O)N4CCN(C(C)=O)CC4)ccc32)cc(OC)c1OC	3	·	·	·	2	-5	·
Cc1cccc(OCC(=O)NCc2ccccc2)c1	9	2	0	-1	0	-5	·
Cc1cc2nc(CCN(C(=S)NCC(C)C)C3CCCC3)[nH]c2cc1C	42*	-42	-7	3	5	-4	48*
Cc1ccc(NC(=O)OCCCN2C(=O)CCC23CCC(C)CC3)cc1 (centres undefined)	-2	·	·	·	-5	8	·
N#CCC[C@H]1CC[C@]2(CCCN(Cc3ccc(Br)cc3)C2)O1	-6	·	·	·	3	1	·
CC(=O)C1C(=O)c2c(cccc2[N+](=O)[O-])C1=Nc1cccc(Cl)c1 (centres undefined)	36*	14	8	-1	14	8	61*
O=C(Nc1ccc([N+](=O)[O-])cc1Cl)c1cc(Cl)ccc1O	6	6	7	-3	-5	-1	·
Nc1ccn([C@@H]2O[C@H](C(=O)NCCc3ccc(F)cc3)[C@@H](O)[C@H]2O)c(=O)n1	6	·	-4	·	0	9	·
CCN(Cc1ccccc1)c1ccc(/C=N/N=C(N)N)cc1	46*	23	0	2	-2	6	62*
CCCCNc1c(-c2ccc(OC)c(SC(C)CC)c2)nc2ccc(C)cn12 (centres undefined)	34*!	-12	-5	-5	1	12	38*
Cc1cccc2c(N=Nc3ccc(S(=O)(=O)Nc4ccc(Cl)cc4)cc3[N+](=O)[O-])c(O)[nH]c12	40*	20	4	-6	-4	7	38*
CCCCn1c(N)c(N(CC(C)C)C(=O)c2ccc(N3C(=O)CCC3=O)cc2)c(=O)[nH]c1=O	35*	-2	-2	3	-1	2	4
COC(=O)C1=C(C)N(Cc2ccccc2)C(=NCc2cccc(C(F)(F)F)c2)N[C@H]1c1cccc(F)c1	37*	-35	3	7	-1	-1	44*
O=C(CN(Cc1ccc(F)cc1)C(=O)CCC(=O)Nc1ccccn1)NCc1ccc(F)cc1	2	-1	1	2	0	-4	·
Nc1[nH]c(C(=O)c2ccccc2)c(-c2ccccc2Br)c1C(=O)c1cccs1	0	·	1	·	-4	-8	·
COc1cccc(C2C(C(=O)c3ccc(C)o3)=C(O)C(=O)N2c2cc(C)on2)c1 (centres undefined)	12	5	2	-4	4	5	·
CCCc1cc(=O)[nH]c(SCC(=O)N2CCN(S(=O)(=O)c3ccc(Cl)cc3)CC2)n1	6	2	3	4	-3	0	·
COCCCNC(=S)NNC(=O)c1ccccn1	39*	2	0	-7	-3	3	44*
SMILES	mABHD4 FP	HTRA1 inh	TCR CD3 inh	PAD4 inh	PRMT1 inh	SIAE primary	ABHD4 confirm
CCCCCN=C(N)N/N=C/c1c[nH]c2ccc(OC)cc12	41*	12	-4	-1	0	-4	54*
CC#CC[N+](C)(C)CCCCCCCC	-1	7	-6	6	5	0	·
COc1ccc(S[C@]2(C(=O)N3CCN(c4ncccn4)CC3)CC(=O)N(P(=O)(OC)OC)[C@@H]2c2ccc(OC)cc2)cc1	3	·	·	·	12	-6	·
Oc1ccccc1Nc1nc(NCC2CCCO2)c2ccccc2n1 (centres undefined)	4	-11	-3	-2	3	2	·
Oc1cccc2c(NC(=S)Nc3ccc(OC(F)F)cc3)cccc12	34*	16	-3	-8	8	14	11
COc1ccc(NC(=S)Nc2ccc(N)c([N+](=O)[O-])c2)cc1	34*	36	-2	-10	11	2	8
CCNc1sc(C(=O)c2cccs2)c(N)c1-c1nc2ccccc2s1	33*	28	2	-2	7	8	19
O=[N+]([O-])c1cc(/C=N/n2c(-c3cccnc3)n[nH]c2=S)ccc1Cl	5	-2	-1	7	17	-5	·
c1nc(NCC2CCCCO2)c2cc(-c3ccc4c(c3)OCO4)ccc2n1 (centres undefined)	-3	·	·	·	0	-7	·
CC(=O)Nc1ccc(S(=O)(=O)NCC2CCN(C(=O)C(=O)c3cc4ccccc4o3)CC2)cc1	7	·	-5	·	2	-3	·
F[B-](F)(F)COc1ccccc1	68*	-3	-1	·	2	3	36*
O=C(CCC(=O)Nc1ccccc1)N/N=C/c1ccncc1	-7	-2	8	2	-2	-1	·
COc1ccc(C(=O)Nc2cc3c(cc2C(=O)O)OCCCO3)c(OC)c1	35*	-16	5	-5	0	-30	55*
COc1cc(O)cc2cc3c(c(O)c12)C(=O)CC(C)(O)O3 (centres undefined)	38*	11	13	-5	11	7	11
CCCOC(c1ccccc1)(c1ccc(C(F)(F)F)cc1)C(Oc1nc(C)cc(C)n1)C(=O)O (centres undefined)	21	7	2	-3	1	2	·
COc1ccc(C(=O)N/N=C/c2sc3ccccc3c2O)cc1	·	24	·	4	·	·	·
